PubChem BioAssay AID463186 (The Scripps Research Institute Molecular Screening Center, 2010)
Activity calls are given as the source filed them.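 Rule for the calls: active = mean luminescence fold change over vehicle of at least 10; inactive = the rest.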

Target: G2/mitotic-specific cyclin-B1 (Homo sapiens) (UniProt P14635)
Test: cyclin B1-luciferase fusion stabilization in HeLa – cell-based, luminescence, powder samples, selectivity assay for Wee1 degradation inhibitor project, late-stage follow-up (AID 463186)
Details: HeLa cyclin B-luciferase stability, at 0.1 µM, stronger effect = higher value
How it was run: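 System: HeLa cells transiently expressing cyclin B–luciferase fusion reporter | Doses: Single nominal dose of 100 nM (0.1 µM) per compound | Timing: 48 h transfection, then 20 h compound exposure at 37 °C | Technique: Luminescence of luciferase reporter | Read-out basis: Mean fold-change in luminescence relative to DMSO-treated cells | Repeats: Four replicate wells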

Sequence of G2/mitotic-specific cyclin-B1 (Homo sapiens) (P14635 whole entry, looked up, the tested form may be a part): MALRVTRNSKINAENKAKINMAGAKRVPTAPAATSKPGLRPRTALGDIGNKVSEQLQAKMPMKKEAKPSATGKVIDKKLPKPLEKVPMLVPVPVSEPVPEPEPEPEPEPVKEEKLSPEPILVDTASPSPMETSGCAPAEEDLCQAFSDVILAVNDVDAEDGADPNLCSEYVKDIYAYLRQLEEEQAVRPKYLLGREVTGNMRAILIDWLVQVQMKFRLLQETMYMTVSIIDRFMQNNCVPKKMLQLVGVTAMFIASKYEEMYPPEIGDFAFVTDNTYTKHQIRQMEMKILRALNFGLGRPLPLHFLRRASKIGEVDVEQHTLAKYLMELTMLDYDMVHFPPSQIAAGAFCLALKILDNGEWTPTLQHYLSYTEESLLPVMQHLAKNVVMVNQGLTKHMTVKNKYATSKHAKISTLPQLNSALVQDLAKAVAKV

| fold change | SMILES |
| --- | --- |
| 2.62 (inactive) | O=[N+]([O-])c1cccc2[nH]c(CNc3nc(N4CCOCC4)nc4c3ncn4-c3ccsc3)nc12 |
| 4.15 (inactive) | c1ccc2[nH]c(CNc3nc(N4CCOCC4)nc4c3ncn4-c3ccsc3)nc2c1 |
